Drawing on ChEMBL document CHEMBL1143072, “Nitric oxide production inhibitory activity of flavonoids contained in trunk exudates of Dalbergia sissoo” (J Nat Prod, 2008), this text covers Activity and IC50 for eight compounds.

Data set [1] in a line: Cytotoxicity against LPS induced mouse J774.1 cells by MTT assay. It counts as cell-based. A digest of the protocol: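 LPS-stimulated J774.1 cells from the NO assay (1 × 10^5 cells/well, 24 h with LPS 1 µg/mL plus compound). After the supernatant is taken off, cells get fresh medium with MTT 2 mg/mL for 3 h at 37 °C in 5% CO2. Formazan is dissolved in DMSO and absorbance is read at 550 nm.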
(Tetrazolium assays rely on reduction of a dye to a coloured formazan, in cell work by metabolically active cells.)

The next data set deals with J774.1. Put plainly: Inhibition of nitric oxide production in LPS induced mouse J774.1 cells. It counts as functional, cell-based. A digest of the protocol:
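J774.1 cells are grown in DMEM with 10% FCS, penicillin and streptomycin. Adherent cells are plated at 1 × 10^5 cells/well and left 6 h at 37 °C in 5% CO2. Fresh medium with LPS 1 µg/mL and the compound at a range of concentrations is added for 24 h. Nitrite in the supernatant is measured with Griess reagent (10 min, room temperature, A550), with medium blank subtracted. % inhibition is taken against LPS-only wells. L-NMMA is the positive control.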

Data set [2] can be described thus: Inhibition of NO production in LPS induced mouse J774.1 cells by Griess assay. (Nitrite, measured by Griess reagent, commonly stands in for NO production.)

In general, IC50 refers to the midpoint of a concentration-inhibition curve. In data set [1], `COc1ccc(C(=O)/C=C/c2ccccc2)c(O)c1` showed an Activity of more than 25 µM. Besides, the 50% inhibitory concentration (IC50) in the data set on J774.1 was 5.4 µM. As for `CNC(=N)NCCC[C@H](N)C(=O)O` [TILARGININE], the half-inhibitory concentration (IC50) is 27.1 µM in data set [2] and 31.6 µM in the data set with J774.1. In the data set on J774.1, `COC1=CC(O)(C/C=C/c2ccccc2)C(OC)=CC1=O` (configuration not stated) yielded an IC50 of 6.22 µM. Compound `C=CC(c1ccccc1)C1(O)C(=O)C=C(OC)C(=O)C1O` (configuration not stated) displayed an Activity in data set [1] of more than 100 µM. This compound came in with a half-inhibitory concentration (IC50) in the data set with J774.1 of 3.19 µM. `C=C[C@H](C1=CC(=O)C(OC)=CC1=O)c1ccccc1`: in the data set on J774.1, the half-inhibitory concentration (IC50) came out at 38.8 µM. Still for that read-out and setting: to `C=C[C@@H](c1ccccc1)c1cc(O)ccc1O` belongs 31.6 µM. Still for that read-out and setting: the value for `C=C[C@H](C1=CC(=O)C=CC1=O)c1ccccc1` was 39.7 µM. Regarding `C=C[C@H](C1=CC(=O)C(OC)=CC1=O)c1ccc(O)cc1`, the Activity in data set [1] was more than 100 µM. In the data set with J774.1, this compound showed a concentration for half-maximal inhibition (IC50) of 11.5 µM.
